How the values were obtained:
HIV-1NL4-3 = HIV-1NL4-3 replication inhibition assay in MT-4 lymphocytes; assay type: cell-based; conditions: HIV-1NL4-3 infected MT-4 cells
Summary of the method: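 MT-4 cells infected with HIV-1 NL4-3 variants at a multiplicity of infection of 0.01, in a microtiter-plate replication screen.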

[1] = molecular target: T1, rabbit muscle glycogen phosphorylase a (RMGPa) (Oryctolagus cuniculus, UniProt P00489); assay: Inhibition of rabbit muscle glycogen phosphorylase a; assay type: biochemical; conditions: for GP inhibitory potency relative to betulin (3): fold more potent than 3
T1 sequence (P00489 1-843): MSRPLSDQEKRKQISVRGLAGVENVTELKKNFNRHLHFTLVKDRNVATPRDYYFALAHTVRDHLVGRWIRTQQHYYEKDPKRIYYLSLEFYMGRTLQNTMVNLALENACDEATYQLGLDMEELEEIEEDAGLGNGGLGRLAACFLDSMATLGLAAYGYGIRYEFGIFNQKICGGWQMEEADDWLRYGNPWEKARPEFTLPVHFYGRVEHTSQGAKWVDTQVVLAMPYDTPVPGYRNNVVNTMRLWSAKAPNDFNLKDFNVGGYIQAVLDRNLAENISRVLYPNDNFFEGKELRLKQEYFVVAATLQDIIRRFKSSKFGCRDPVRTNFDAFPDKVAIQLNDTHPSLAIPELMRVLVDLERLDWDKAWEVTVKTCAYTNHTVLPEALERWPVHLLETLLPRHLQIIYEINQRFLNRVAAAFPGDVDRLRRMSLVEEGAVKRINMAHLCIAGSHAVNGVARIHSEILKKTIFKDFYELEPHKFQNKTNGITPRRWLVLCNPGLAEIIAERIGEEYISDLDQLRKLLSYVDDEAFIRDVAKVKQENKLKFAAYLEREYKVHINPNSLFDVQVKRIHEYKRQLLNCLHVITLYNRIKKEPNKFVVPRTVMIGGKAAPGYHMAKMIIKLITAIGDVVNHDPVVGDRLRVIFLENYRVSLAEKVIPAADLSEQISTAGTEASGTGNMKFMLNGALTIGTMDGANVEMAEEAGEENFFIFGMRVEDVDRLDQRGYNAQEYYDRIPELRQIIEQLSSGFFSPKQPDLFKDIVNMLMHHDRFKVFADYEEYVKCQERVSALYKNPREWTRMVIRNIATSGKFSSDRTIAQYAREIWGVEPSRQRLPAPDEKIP

[2] = system: PC3 (human prostate cancer); assay: MTT cytotoxicity assay, PC3; assay type: cell-based; conditions: 48 h, means of three experiments, NA = no activity
[3] = system: A549 (human lung carcinoma); assay: MTT cytotoxicity assay, A549; assay type: cell-based; conditions: 48 h
[4] = system: MCF-7 (human breast cancer); assay: MTT cytotoxicity assay, MCF-7; assay type: cell-based; conditions: 48 h
HIV-1IIIB = HIV-1IIIB infected C8166 cell lines; cited from earlier work

## C=C(C)[C@@H]1CC[C@]2(CO)CC[C@]3(C)[C@H](CC[C@@H]4[C@@]5(C)CC[C@H](O)C(C)(C)[C@@H]5CC[C@]43C)[C@@H]12 [Compound 3, betulin]
HIV-1NL4-3
  anti-HIV-1 activity (result in words): did not exhibit significant antiviral activity

## C=C(C)[C@@H]1CC[C@]2(COC(c3ccccc3)(c3ccccc3)c3ccccc3)CC[C@]3(C)[C@H](CC[C@@H]4[C@@](C)(CC(=O)OC)[C@H](C(C)(C)C(=O)OC)CC[C@]43C)[C@@H]12 [Compound 6]
[1]
  GP inhibitory potency relative to betulin (3): 14 fold

## C=C(C)[C@@H]1CC[C@]2(COC(c3ccccc3)(c3ccccc3)c3ccccc3)CC[C@]3(C)[C@H](CC[C@@H]4[C@@]5(C)[C@H](C(=O)OC)[C@H](O)C(C)(C)[C@@H]5CC[C@]43C)[C@@H]12 [Compound 8]
[2]
  IC50 ±SD, cytotoxic activity, PC3: inactive

## C=C(C)[C@@H]1CC[C@]2(COC(c3ccccc3)(c3ccccc3)c3ccccc3)CC[C@]3(C)[C@H](CC[C@@H]4[C@@](C)(CC(=O)O)[C@H](C(C)(C)C(=O)O)CC[C@]43C)[C@@H]12 [Compound 5]
[1]
  GP inhibitory potency relative to betulin (3): ~200 fold
[1]; fold more potent than 6
  GP inhibitory potency relative to compound 6: 14 fold

## C=C(C)[C@@H]1CC[C@]2(C(=O)O)CC[C@]3(C)[C@H](CC[C@@H]4[C@@]5(C)[C@@H](C(=O)O)[C@H](O)C(C)(C)[C@@H]5CC[C@]43C)[C@@H]12 [Compound 2a, ceanothic acid]
HIV-1NL4-3
  anti-HIV-1 activity (result in words): no anti-HIV-1 activity

## C=C(C)[C@@H]1CC[C@]2(COC(c3ccccc3)(c3ccccc3)c3ccccc3)CC[C@]3(C)[C@H](CC[C@@H]4[C@@]5(C)[C@H](C(=O)OC)[C@H](OC(C)=O)C(C)(C)[C@@H]5CC[C@]43C)[C@@H]12 [Compound 9]
[2]
  IC50 ±SD, cytotoxic activity, PC3: inactive

## C=C(C)[C@@H]1CC[C@]2(C(=O)O)CC[C@]3(C)[C@H](CC[C@@H]4[C@@]5(C)[C@H](C(=O)O)[C@H](O)C(C)(C)[C@@H]5CC[C@]43C)[C@@H]12 [Compound 1, Epiceanothic acid]
[3]
  decrease of cytotoxic activity against A549 compared with 12: more than 20 fold
[4]
  decrease of cytotoxic activity against MCF-7 compared with 12: more than 20 fold
HIV-1IIIB
  EC50, anti-HIV-1 replication activity: < 0.064 µg/mL
